Screening data from PubChem BioAssay.
Compounds with a hit are over-represented: about 7.2% of the library has one in this group of screens.
HEK293 NFkB inh: lowers PMA/ionomycin-induced NF-kB signal in HEK293 cells | HEK-293 NF-kB luciferase reporter, luminescence | inhibition, % at 3 µM | actives 0.21% (n = 62,000) | AID 465;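 active = inhibition above the mean of all tested compounds plus 3 SD, cut at about 40% in these data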
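Timing: 1 h pretreatment, 16 h stimulation, 37 °C; system: HEK-293 cells with stable firefly luciferase reporter driven by four HIV NF-kB elements; doses: 3 µM once, 0.30% DMSO; measured by: luciferase luminescence; control set: DMSO and 10 µM reference inhibitor; repeats: single test; reagent: PMA plus ionomycin mix as NF-kB-activating stimulus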
hDAT+cocaine: changed human dopamine transporter uptake under cocaine IC80. Q01959. LLC-PK1 hDAT cells, [14C]-dopamine uptake with cocaine IC80; actives deviate in either direction. B-score at 10 µM. actives 1.3% (n = 110,000). AID 449768;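 active = Z score or B-score, a plate-position-corrected score, falls beyond the plate's 99.7% confidence bounds, in either direction; inactive = both scores lie inside the 99.7% bounds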
M1 agonist: M1 muscarinic receptor agonism; CHO-M1 cells, Fluo-4 calcium fluorescence, agonist mode; active compounds read high; B-score at 10 µM; actives 3% (n = 64,000); AID 626;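 active = fluorescence rise, raw or as B-score row- and column-corrected plate score, outside the 99.7% band of its plate's samples, either direction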
M1 antag: M1 muscarinic receptor (rat) antagonism. P08482. AID 628. CHO-M1 cells, Fluo-4 calcium, ACh EC80 antagonist mode; active compounds read low. actives 3.4% (n = 64,000). B-score at 10 µM;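 active = calcium fluorescence response, raw or row-and-column corrected B-score, differing from the plate sample mean either way at a set confidence level, mostly lower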
Target sequence (P08482 whole entry, looked up): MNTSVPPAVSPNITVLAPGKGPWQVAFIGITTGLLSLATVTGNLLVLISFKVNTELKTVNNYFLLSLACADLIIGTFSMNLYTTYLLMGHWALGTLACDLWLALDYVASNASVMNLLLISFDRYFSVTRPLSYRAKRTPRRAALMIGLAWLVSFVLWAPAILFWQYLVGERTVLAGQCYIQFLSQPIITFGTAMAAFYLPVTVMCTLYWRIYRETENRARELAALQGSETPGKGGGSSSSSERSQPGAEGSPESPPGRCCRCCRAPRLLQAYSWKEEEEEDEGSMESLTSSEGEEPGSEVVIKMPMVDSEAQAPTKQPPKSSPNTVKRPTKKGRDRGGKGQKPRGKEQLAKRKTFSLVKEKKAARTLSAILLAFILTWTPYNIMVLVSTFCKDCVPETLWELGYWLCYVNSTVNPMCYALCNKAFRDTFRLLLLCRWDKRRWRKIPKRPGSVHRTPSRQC
BAP1 block: human BAP1 deubiquitinase inhibition; Q92560; recombinant BAP1, Ub-AMC hydrolysis fluorescence kinetic; active compounds read low; calls only at 20 µM; actives 0.48% (n = 72,000); AID 436;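 active = activity remaining at or below 50% of control, provided the compound also passes the data quality filters; inactive = the rest, including low values that fail the filters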
D1 allo mod: allosteric modulators of human D1 dopamine receptor | P21728 | actives 5.9% (n = 58,000) | B-score at 10 µM | HEK293 D1, CRE-luciferase, dopamine EC30 potentiation; actives deviate in either direction | AID 641;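 active = luminescence count or its row- and column-corrected plate score outside the 99.7% band of the plate's sample wells, on either side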
BAP1 inh conf: confirmation of human BAP1 enzyme inhibitors; % of control activity, % at 20 µM; purified BAP1, Ub-ethyl ester hydrolysis, HPLC; active compounds read low; shares compounds with BAP1 block; actives 8% (n = 310);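 active = percent of control activity at or below 60%; inconclusive = HPLC trace unusable from injection failure or solvent front hiding peaks; inactive = the rest, plus ubiquitin peak ratio over a set limit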
M1 agonist conf: confirmation of rat M1 muscarinic receptor agonists; actives 19% (n = 1,700); shares compounds with M1 agonist; CHO-M1 cells, Fluo-4 calcium fluorescence, agonist mode; actives lie on both sides; fluorescence change (max-min) at 10 µM;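 active = fluorescence change differs from the solvent-only DMSO control mean at a set confidence level in both duplicate runs; inconclusive = differs from solvent-only control mean in just one of two runs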;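 note: an EC20 dose of acetylcholine follows compound addition during the same imaging run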
M4 agonist ctr: counter-screen for M1 agonists: activity at rat M4 receptor | shares compounds with M1 agonist | CHO M4/Gqi5 cells, Fluo-4 calcium fluorescence, agonist mode; actives lie on both sides | fluorescence change (max-min) at 10 µM | actives 9% (n = 1,700) | AID 1741;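 active = fluorescence change differing from the plate's solvent-only control wells at 99.7% confidence in both duplicates, whether higher or lower; inconclusive = differs from solvent controls in only one of two duplicates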
D1 mod confirm: confirmation of human D1 dopamine receptor allosteric modulators | shares compounds with D1 allo mod | HEK293 D1 CRE-luciferase, dopamine EC30 potentiation; active compounds read high | luminescence at 10 µM | actives 88% (n = 2,200);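 active = luminescence in either of two replicates above the same-plate mean plus 3 SD of the low-dose dopamine control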
D1 ag no DA: secondary test of D1 modulators: activity without dopamine. actives 0.8% (n = 1,900). HEK293 D1 CRE-luciferase, luminescence, no dopamine; active compounds read high. luminescence at 10 µM. shares compounds with D1 allo mod. AID 646; in the data active = luminescence above about 3900
Isoprot counter: counter-screen for D1 modulators: isoproterenol response in HEK293 cells. shares compounds with D1 allo mod. HEK293 D1 CRE-luciferase, isoproterenol EC30 counter-screen. calls only at 10 µM. actives 63% (n = 2,200);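 active = luminescence in either replicate above plate mean of wells with a partly effective reference agonist dose plus 3 SD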;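 note: isoproterenol raises cAMP through native beta-adrenoceptor Gs so signal bypasses D1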
Large screens that a line does not name were inactive (follow-up assays come after a bar, where shown).

COc1cccc(N2CCN(Cc3nc(N)nc(Nc4ccccc4OC)n3)CC2)c1	none
Cc1ccc(S(=O)(=O)N2CCN(c3ccc([N+](=O)[O-])c(NC(C)C45CC6CC(CC(C6)C4)C5)c3)CC2)cc1 (stereo not given)	none (no result: HEK293 NFkB inh, hDAT+cocaine, M1 agonist, M1 antag, D1 allo mod)
COc1ccc(-c2nn(C)c(=O)c3ccccc23)cc1NC(=O)Cn1nc(C)c2ccccc2c1=O	BAP1 block active, D1 allo mod 8.6 | BAP1 inh conf inactive | D1 mod confirm 19816 | D1 ag no DA inactive | Isoprot counter active
CCOC(=O)C1=C(C)OC(N)=C(C#N)C1c1c(C)nn(-c2ccc(C)cc2)c1Cl (stereo not given)	M1 agonist 3.4 | M1 agonist conf inactive | M4 agonist ctr inactive
O=C(CCn1c(=O)[nH]c2ccccc2c1=O)Nc1ccccc1	M1 agonist 11 | M1 agonist conf inactive | M4 agonist ctr inactive
COCCCNC(=O)CCCn1c(=O)[nH]c2ccccc2c1=O	M1 agonist 2 | M1 agonist conf inactive | M4 agonist ctr inactive
CCCCCCn1c(SCCCC)nc2c1c(=O)[nH]c(=O)n2C	BAP1 block active, D1 allo mod 11 | BAP1 inh conf inactive | D1 mod confirm 26000 | D1 ag no DA inactive | Isoprot counter active
CCCOC1CCCN(C(=O)c2cc(Cl)c(Cl)cc2C(=O)O)C1 (stereo not given)	M1 agonist 37, M1 antag -3.4 | M1 agonist conf 329 | M4 agonist ctr inactive
CSc1nnc2c3cc(C)ccc3n(Cc3ccccc3)c2n1	BAP1 block active, D1 allo mod 8.9 | BAP1 inh conf inactive | D1 mod confirm 14436 | D1 ag no DA inactive | Isoprot counter active
COc1cc(C2Nc3ccccc3NC3=C2C(=O)CC(C)(C)C3)cc(I)c1O (stereo not given)	none (no result: HEK293 NFkB inh, hDAT+cocaine, M1 agonist, M1 antag, D1 allo mod)
O=C1CC(c2ccc(-c3ccccc3)cc2)c2cc(Br)c3ccccc3c2N1 (stereo not given)	none (no result: HEK293 NFkB inh, hDAT+cocaine, M1 agonist, M1 antag, D1 allo mod)
CCCCOc1ccc(C2C(N3C(=O)c4ccccc4C3=O)C(=O)N2c2ccc(C)cc2)cc1 (stereo not given)	none (no result: HEK293 NFkB inh, hDAT+cocaine, M1 agonist, M1 antag, D1 allo mod)
COc1ccc(OC)c(S(=O)(=O)N2CCC(C(=O)Nc3cccc(C(F)(F)F)c3)CC2)c1	M1 agonist 4.4 | M1 agonist conf inactive | M4 agonist ctr inactive
C=CCN(CC=C)S(=O)(=O)c1ccc2nc(NC(=O)C(C)C)sc2c1	M1 agonist 8.5, M1 antag -2.4 | M1 agonist conf inconclusive | M4 agonist ctr inactive
CCCn1nnnc1SCC(=O)Nc1nnc(CC)s1	M1 agonist 2.6 | M1 agonist conf inactive | M4 agonist ctr inconclusive
CC(=O)NC(CCS(C)(=O)=O)C(=O)Nc1ccc(Cl)c(Cl)c1 (stereo not given)	M1 agonist 2.9 | M1 agonist conf inactive | M4 agonist ctr inactive
CN1CCN(c2ccc(Cl)cc2NC(=O)c2ccc(S(=O)(=O)N(C)C)cc2)CC1	none (no result: HEK293 NFkB inh, M1 agonist, M1 antag, BAP1 block, D1 allo mod)
O=C1c2cc(S(=O)(=O)N3CCOCC3)cc([N+](=O)[O-])c2-c2c1cc(S(=O)(=O)N1CCOCC1)cc2[N+](=O)[O-]	none (no result: HEK293 NFkB inh, hDAT+cocaine, M1 agonist, M1 antag, D1 allo mod)
COc1ccc2nc(NC(=O)CCc3nc(-c4ccccc4F)no3)sc2c1	BAP1 block active, D1 allo mod 8.3 | BAP1 inh conf 40 | D1 mod confirm inactive | D1 ag no DA inactive | Isoprot counter inactive
CCOP(=O)(OCC)C(Nc1ccc(Br)cc1)c1cc(Br)ccc1O (stereo not given)	none (no result: HEK293 NFkB inh, hDAT+cocaine, M1 agonist, M1 antag, D1 allo mod)
C=CCc1ccccc1OCCn1ccnc1	BAP1 block active, D1 allo mod 4.2 | BAP1 inh conf inactive | D1 mod confirm 15712 | D1 ag no DA inactive | Isoprot counter inactive
COc1ccc(N2CCN(C(=O)CCNS(=O)(=O)c3ccc4c(c3)CCC(=O)N4)CC2)cc1	none (not shown: BAP1 block)
COC(=O)C1=C(C)OC(N)=C(C#N)C1c1c(C)nn(-c2ccccc2)c1Cl (stereo not given)	none
CN(C)c1ccc(C2C=C(c3ccc(Cl)cc3OC(F)F)Nc3ncnn32)cc1 (stereo not given)	M1 agonist 18 | M1 agonist conf 85 | M4 agonist ctr inactive
Cc1onc(-c2ccccc2Cl)c1C(=O)Nc1c2c(nn1-c1ccc([N+](=O)[O-])cc1)CSC2	none (no result: HEK293 NFkB inh, hDAT+cocaine, M1 agonist, M1 antag, D1 allo mod)
CCOC(=O)c1cccc(NC(=O)COc2ccc(OC)cc2)c1	none (no result: HEK293 NFkB inh, hDAT+cocaine, M1 agonist, M1 antag, D1 allo mod)
NC(=O)C1CCN(c2ncnc3c2c(-c2ccccc2)cn3-c2ccccc2)CC1	M1 agonist 3.7, D1 allo mod -3.8 | M1 agonist conf inconclusive | M4 agonist ctr inactive
O=C(O)C1CCN(S(=O)(=O)c2ccccc2[N+](=O)[O-])CC1	none (no result: HEK293 NFkB inh, hDAT+cocaine, M1 agonist, M1 antag, D1 allo mod)
Cc1nc2ccccc2nc1N1CCOCC1	none (no result: HEK293 NFkB inh, M1 agonist, M1 antag, BAP1 block, D1 allo mod)
COc1ccccc1NC(=O)c1c(NC(=O)C(C)(C)C)sc2c1CCC2	none (no result: HEK293 NFkB inh, hDAT+cocaine, M1 agonist, M1 antag, D1 allo mod)
Cc1nn(C(=O)COc2ccccc2[N+](=O)[O-])c(C)c1Sc1ccc([N+](=O)[O-])cc1	none (no result: HEK293 NFkB inh, hDAT+cocaine, M1 agonist, M1 antag, D1 allo mod)
CCCn1c(SCC(=O)Nc2sc(C)c(C)c2C(=O)OCC)nc2c1c(=O)n(C)c(=O)n2C	BAP1 block active, D1 allo mod 6.5 | BAP1 inh conf inactive | D1 mod confirm 8860 | D1 ag no DA inactive | Isoprot counter inactive
CCCCCSc1nc2c(cnn2-c2ccccc2)c(=O)[nH]1	BAP1 block active, D1 allo mod 2.9 | BAP1 inh conf inactive | D1 mod confirm 13144 | D1 ag no DA inactive | Isoprot counter inactive
Cc1ccccc1C(=NS(=O)(=O)c1ccc(Br)cc1)Nc1ccccc1	none (no result: HEK293 NFkB inh, hDAT+cocaine, M1 agonist, M1 antag, D1 allo mod)
Cc1ccc(N2CC(C(=O)Nc3ccccn3)CC2=O)cc1 (stereo not given)	M1 agonist 4.6 | M1 agonist conf inconclusive | M4 agonist ctr inactive
O=C(c1ccccc1)c1ccc(OCC(O)CN2CCN(S(=O)(=O)N3CCCCC3)CC2)cc1 (stereo not given)	none (no result: HEK293 NFkB inh, M1 agonist, M1 antag, BAP1 block, D1 allo mod)
O=C(c1ccncc1)c1ccc(N2CCN(C3CC(=O)N(Cc4ccccc4)C3=O)CC2)cc1 (stereo not given)	M1 agonist 20, M1 antag -2.3 | M1 agonist conf -25 | M4 agonist ctr inactive
